Measurements from ChEMBL document CHEMBL1150350, “Evaluation of the amino acid binding site of Mycobacterium tuberculosis glutamine synthetase for drug discovery” (Bioorg Med Chem, 2008).
Active and inactive are the calls of the source. No cut-off for these calls is given here.

Tests used:
[1] = tested on: Mycobacterium tuberculosis; test: Inhibition of Mycobacterium tuberculosis glutamine synthetase at 0.75 mM in DMSO
How it was run: (§1)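 Compound from a DMSO stock (2% v/v DMSO final) was preincubated 20 min at RT with unadenylylated MtGS (7 nM subunit) in 50 mM HEPES-HCl pH 7.5, 25 mM MgCl2, 1 mM ATP and 30 mM NH4Cl. Started with 10 mM L-glutamate, 60 min at RT. Phosphate read at 635 nm, corrected by a compound-background plate lacking GS and ATP. Triplicate, % vs uninhibited enzyme.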

[2] = tested on: Mycobacterium tuberculosis; test: Activation of Mycobacterium tuberculosis glutamine synthetase at 1 mM in water
How it was run: (§2)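 Unadenylylated MtGS from an E. coli expression strain, 7 nM subunit, in 50 mM HEPES-HCl pH 7.5 with 25 mM MgCl2, 1 mM ATP and 30 mM NH4Cl. Compound (water stock) was preincubated 20 min at RT, then 10 mM L-glutamate was added and the reaction run 60 min at RT. Released Pi was read at A635 minus a no-GS/no-ATP background. Triplicate; % of uninhibited; t-test, p<0.1.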

Ovis aries [3] = species: Ovis aries; test: Inhibition of sheep brain glutamine synthetase at 25 mM
Glutamine synthetase [4] = biological target: T1, Glutamine synthetase (Glycine max, UniProt Q43760); test: Inhibition of soybean glutamine synthetase by transferase assay
T1 sequence (Q43760 whole entry): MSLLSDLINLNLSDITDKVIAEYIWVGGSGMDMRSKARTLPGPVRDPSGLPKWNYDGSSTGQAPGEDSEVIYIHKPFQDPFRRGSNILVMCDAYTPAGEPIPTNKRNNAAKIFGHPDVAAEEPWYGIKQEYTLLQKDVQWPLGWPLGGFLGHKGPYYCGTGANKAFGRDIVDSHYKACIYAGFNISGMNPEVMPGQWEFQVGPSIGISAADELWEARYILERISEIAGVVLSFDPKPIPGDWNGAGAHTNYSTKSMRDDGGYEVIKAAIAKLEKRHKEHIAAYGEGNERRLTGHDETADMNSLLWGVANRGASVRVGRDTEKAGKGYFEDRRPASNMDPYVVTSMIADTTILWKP

[5] = tested on: Mycobacterium tuberculosis; conditions: at 1 mM
[6] = Inhibition of sheep brain glutamine synthetase by transferase assay; set-up: species or system Ovis aries
[7] = tested on: Mycobacterium tuberculosis; test: Inhibition of Mycobacterium tuberculosis glutamine synthetase at 0.20 mM in water; how it was run: as §2
[8] = tested on: Mycobacterium tuberculosis; test: Inhibition of Mycobacterium tuberculosis glutamine synthetase at 1 mM in DMSO; how it was run: as §1
[9] = Inhibition of Escherichia coli glutamine synthetase by transferase assay
Escherichia coli = test: Inhibition of Escherichia coli glutamine synthetase at 1.1 mM
Ovis aries [10] = species: Ovis aries; test: Inhibition of sheep brain glutamine synthetase at 0.5 mM by transferase assay
Glutamine synthetase [11] = biological target: T2, Glutamine synthetase (Salmonella typhimurium (strain LT2 / SGSC1412 / ATCC 700720), UniProt P0A1P6); test: Inhibition of Salmonella Typhimurium glutamine synthetase by transferase assay; set-up: species or system Salmonella enterica subsp. enterica serovar Typhimurium
T2 sequence (P0A1P6 whole entry): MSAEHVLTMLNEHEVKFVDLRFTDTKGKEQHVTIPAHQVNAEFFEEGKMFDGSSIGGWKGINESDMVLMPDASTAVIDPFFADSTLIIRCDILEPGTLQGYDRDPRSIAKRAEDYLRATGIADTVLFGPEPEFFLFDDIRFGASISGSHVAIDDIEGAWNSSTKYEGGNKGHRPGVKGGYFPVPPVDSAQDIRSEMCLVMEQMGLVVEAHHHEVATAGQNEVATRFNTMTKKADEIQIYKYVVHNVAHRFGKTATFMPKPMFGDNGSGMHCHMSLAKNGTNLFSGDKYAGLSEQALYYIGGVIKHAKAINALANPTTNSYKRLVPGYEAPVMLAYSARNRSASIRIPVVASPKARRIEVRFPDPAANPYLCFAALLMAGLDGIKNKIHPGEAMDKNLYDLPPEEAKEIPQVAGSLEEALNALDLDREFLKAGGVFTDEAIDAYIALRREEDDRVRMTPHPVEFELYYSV

[12] = Inhibition of Mycobacterium tuberculosis glutamine synthetase by transferase assay
[13] = biological target: T3, Glutamine synthetase (Glycine max) (UniProt Q43760); test: Inhibition of soybean glutamine synthetase at 0.5 mM by transferase assay
T3 sequence (whole entry): T1 sequence (Q43760 whole entry)

[14] = tested on: Mycobacterium tuberculosis; test: Inhibition of Mycobacterium tuberculosis glutamine synthetase at 0.90 mM in water; how it was run: as §2
[15] = tested on: Mycobacterium tuberculosis; test: Inhibition of Mycobacterium tuberculosis glutamine synthetase at 0.93 mM in water; how it was run: as §2
[16] = tested on: Mycobacterium tuberculosis; test: Inhibition of Mycobacterium tuberculosis glutamine synthetase at 0.50 mM in water; how it was run: as §2
[17] = tested on: Mycobacterium tuberculosis; test: Activation of Mycobacterium tuberculosis glutamine synthetase at 0.50 mM in water; how it was run: as §2

N[C@@H](CCCP(=O)(O)O)C(=O)O
Activity [1]: inactive

CCOP(=O)(OCC)c1cccc(N[C@H](CO)C(=O)O)c1
Activity [2]: Active

C[S+]([O-])CC[C@H](N)C(=O)O (some centres undefined)
inhibition (Ovis aries [3]): 11%

N[C@@H](CCNO)C(=O)O
Ki (Glutamine synthetase [4]): 21 µM | inhibition [5]: 26% | Ki [6]: 7 µM

NS(=O)(=O)c1cccc(N[C@@H](CO)C(=O)O)c1
Activity [2]: Active

NC(Cc1ccccc1CP(=O)(O)O)C(=O)O (centres undefined)
Activity [7]: inactive

NS(=O)(=O)c1ccc2[nH]c(=O)[nH]c2c1
inhibition [8]: 24%

N[C@@H](CCP(=O)(O)O)C(=O)O
Ki [9]: 54 µM | inhibition (Escherichia coli): 61%

CS(=O)(=O)CC[C@H](N)C(=O)O
inhibition [5]: 33% | inhibition (Ovis aries [3]): 67%

O=C(O)CNc1cccc(C(=O)O)c1
Activity [2]: Active

CCOP(=O)(OCC)c1cccc(N[C@@H](CO)C(=O)O)c1
Activity [2]: Active

NC[C@H](O)CC[C@H](N)C(=O)O
inhibition (Ovis aries [10]): 22% | Ki (Glutamine synthetase [11]): 40 µM | inhibition [5]: 58% | IC50 [12]: 610 µM | inhibition [8]: 56% | inhibition [13]: 21%

O=C(O)c1cccc(NC(=O)c2nc[nH]n2)c1
inhibition [8]: 26%

C[S+]([O-])c1cccc(NCC(=O)O)c1 (centres undefined)
inhibition [5]: 30%

CSc1cccc(NCC(=O)O)c1
Activity [14]: inactive

C[S+]([O-])c1cccc(N[C@@H](CO)C(=O)O)c1 (some centres undefined)
inhibition [5]: 13%

O=C(O)c1cccc(N[C@@H](CO)C(=O)O)c1
Activity [2]: Active

O=C(O)CNc1ccc(O)c(S(=O)(=O)O)c1
inhibition [5]: 48%

NC(Cc1ccc(CP(=O)(O)O)cc1)C(=O)O (centres undefined)
Activity [15]: inactive

CCOP(=O)(OCC)c1cccc(NCC(=O)O)c1
inhibition [8]: 42%

CP(=O)(O)CCC(N)C(=O)O (racemic) [GLUFOSINATE]
IC50 [12]: 1.9 µM

O=C(O)c1cccc(N[C@H](CO)C(=O)O)c1
Activity [2]: Active

CSc1cccc(N[C@H](CO)C(=O)O)c1
Activity [16]: inactive

CSc1cccc(N[C@@H](CO)C(=O)O)c1
Activity [17]: Active

NS(=O)(=O)c1cccc(N[C@H](CO)C(=O)O)c1
inhibition [5]: 33%
